# Measurements as given in ChEMBL document CHEMBL3102734, “Inhibition of LOX by flavonoids: a structure-activity relationship study” (Eur J Med Chem, 2014).
# Calls of active or inactive are those of the source. The calls are words filed in the database; no cut-off is given here.
# Columns and labels:
# [1] = target: T1, Seed linoleate 13S-lipoxygenase-1 (Glycine max) (UniProt P08170); assay: Binding affinity to soybean LOX-1 at 1248 uM by STD-[1H] NMR spectroscopic analysis
# T1 sequence (whole entry): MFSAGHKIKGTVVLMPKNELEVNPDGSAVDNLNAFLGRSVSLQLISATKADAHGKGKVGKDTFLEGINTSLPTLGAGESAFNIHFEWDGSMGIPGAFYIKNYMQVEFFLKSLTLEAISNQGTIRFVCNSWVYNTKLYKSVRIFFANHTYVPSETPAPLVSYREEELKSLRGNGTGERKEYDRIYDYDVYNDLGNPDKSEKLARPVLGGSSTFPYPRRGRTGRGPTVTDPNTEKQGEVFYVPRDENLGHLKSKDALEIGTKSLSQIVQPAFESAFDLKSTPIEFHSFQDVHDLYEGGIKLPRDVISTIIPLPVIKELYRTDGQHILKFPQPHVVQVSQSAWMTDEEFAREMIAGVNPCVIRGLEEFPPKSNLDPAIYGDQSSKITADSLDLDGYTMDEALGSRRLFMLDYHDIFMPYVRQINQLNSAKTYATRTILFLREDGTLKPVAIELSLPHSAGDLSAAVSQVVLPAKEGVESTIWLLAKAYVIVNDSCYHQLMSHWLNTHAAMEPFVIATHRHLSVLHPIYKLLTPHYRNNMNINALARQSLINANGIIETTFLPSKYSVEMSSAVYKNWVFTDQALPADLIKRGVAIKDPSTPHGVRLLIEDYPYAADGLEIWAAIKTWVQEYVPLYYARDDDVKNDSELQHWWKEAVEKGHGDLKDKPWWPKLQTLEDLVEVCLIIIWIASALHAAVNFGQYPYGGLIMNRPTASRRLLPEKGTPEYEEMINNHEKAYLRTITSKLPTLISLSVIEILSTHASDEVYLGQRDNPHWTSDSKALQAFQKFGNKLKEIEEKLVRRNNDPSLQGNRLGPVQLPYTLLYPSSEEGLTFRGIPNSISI
# Outline: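 STD-1H NMR at 37 °C, 600 MHz, cryoprobe. Lyophilized soybean LOX-1 in Tris buffer (20 mM Tris, 7 mM (NH4)2SO4, 3.5 mM MgCl2, 0.3 mM DTT in D2O, pH 9.0). Ligand added from a 16.6 mM DMSO-d6 stock. Final concentrations: LOX 4 μM, ligand 1248 μM, ratio 300:1. On-resonance saturation at 1.0 ppm; off-resonance reference at 20000 Hz.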
# [2] = target: T2, Seed linoleate 13S-lipoxygenase-1 (Glycine max, UniProt P08170); assay: Mixed noncompetitive type inhibition of soybean LOX-1 using linoleic acid as substrate preincubated for 5 mins followed by substrate addition by Lineweaver-Burk plot analysis
# T2 sequence (P08170 whole entry): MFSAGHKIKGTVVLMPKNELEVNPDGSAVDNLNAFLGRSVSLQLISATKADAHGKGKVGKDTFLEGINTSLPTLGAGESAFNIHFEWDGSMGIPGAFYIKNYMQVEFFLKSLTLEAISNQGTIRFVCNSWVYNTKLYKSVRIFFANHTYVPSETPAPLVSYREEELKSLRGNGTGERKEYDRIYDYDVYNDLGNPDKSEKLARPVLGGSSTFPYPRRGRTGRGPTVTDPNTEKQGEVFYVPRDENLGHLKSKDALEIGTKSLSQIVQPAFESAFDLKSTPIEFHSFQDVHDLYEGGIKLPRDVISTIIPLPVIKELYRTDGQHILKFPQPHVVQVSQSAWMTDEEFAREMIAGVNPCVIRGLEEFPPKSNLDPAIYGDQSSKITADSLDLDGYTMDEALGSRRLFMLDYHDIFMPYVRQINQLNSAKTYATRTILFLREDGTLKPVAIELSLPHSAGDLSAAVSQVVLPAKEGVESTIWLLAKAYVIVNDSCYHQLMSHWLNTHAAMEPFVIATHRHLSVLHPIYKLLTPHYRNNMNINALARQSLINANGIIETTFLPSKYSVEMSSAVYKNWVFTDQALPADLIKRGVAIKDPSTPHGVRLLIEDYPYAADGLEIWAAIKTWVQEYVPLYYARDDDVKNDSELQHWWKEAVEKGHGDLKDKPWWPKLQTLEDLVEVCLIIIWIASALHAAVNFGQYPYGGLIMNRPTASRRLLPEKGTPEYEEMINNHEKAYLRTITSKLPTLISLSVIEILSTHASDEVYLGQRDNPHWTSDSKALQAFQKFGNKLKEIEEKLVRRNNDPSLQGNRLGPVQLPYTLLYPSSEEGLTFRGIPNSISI
# Outline: (§1)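 Soybean LOX-1 (supplied lyophilized) kinetic assay. Enzyme pre-incubated with inhibitor 5 min, then linoleic acid added. Conversion to the cis,trans-hydroperoxide followed at 234 nm at 30 °C with continuous soft shaking. Readings every 30 s for 10 min; rate taken as the 0–3 min slope. Three inhibitor concentrations tested against three substrate concentrations. Inhibition type assigned by nonlinear Michaelis–Menten fitting and Lineweaver–Burk plots. At least four experiments, each in triplicate.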
# [3] = target: T3, Polyunsaturated fatty acid 5-lipoxygenase (Homo sapiens, UniProt P09917); assay: Inhibition of 5-LOX-mediated LTB4 production in human neutrophils using arachidonic acid as substrate preincubated for 10 mins followed by substrate addition measured after 8 mins by enzyme immunoassay
# T3 sequence (P09917 whole entry): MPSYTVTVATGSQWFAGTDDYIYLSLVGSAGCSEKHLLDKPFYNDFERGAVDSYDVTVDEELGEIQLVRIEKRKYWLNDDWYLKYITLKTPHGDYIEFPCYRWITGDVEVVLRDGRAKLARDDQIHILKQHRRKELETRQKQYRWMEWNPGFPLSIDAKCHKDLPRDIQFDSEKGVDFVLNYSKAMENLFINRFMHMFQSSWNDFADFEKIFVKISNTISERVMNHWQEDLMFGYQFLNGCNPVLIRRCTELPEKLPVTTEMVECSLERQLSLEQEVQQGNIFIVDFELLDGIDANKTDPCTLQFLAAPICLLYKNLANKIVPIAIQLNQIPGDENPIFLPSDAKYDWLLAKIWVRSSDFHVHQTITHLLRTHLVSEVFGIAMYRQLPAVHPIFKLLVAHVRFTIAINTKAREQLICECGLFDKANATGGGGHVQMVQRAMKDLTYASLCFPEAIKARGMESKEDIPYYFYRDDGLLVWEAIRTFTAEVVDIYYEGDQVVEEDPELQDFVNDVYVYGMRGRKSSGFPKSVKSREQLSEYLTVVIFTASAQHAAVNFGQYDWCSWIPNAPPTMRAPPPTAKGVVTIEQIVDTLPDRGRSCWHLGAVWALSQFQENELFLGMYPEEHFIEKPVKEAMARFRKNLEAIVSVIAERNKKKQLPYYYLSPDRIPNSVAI
# Outline: (§2)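 Isolated human neutrophils held in HBSS on ice; viability checked by trypan blue. Flavonoids (0.15–40 μM) pre-incubated 10 min, then A23187 (5 μM) plus arachidonic acid (10 μg/mL) added for 8 min. Stopped with cold methanol and centrifuged 13,000 g, 1 min, 4 °C. LTB4 measured by EIA and expressed as % inhibition of control. NDGA (1 μM) positive control. At least three experiments.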
# [4] = target: T4, Polyunsaturated fatty acid 5-lipoxygenase (Homo sapiens) (UniProt P09917); assay: Inhibition of 5-LOX-mediated LTB4 production in human neutrophils using arachidonic acid as substrate at 40 uM preincubated for 10 mins followed by substrate addition measured after 8 mins by enzyme immunoassay relative to control
# T4 sequence (whole entry): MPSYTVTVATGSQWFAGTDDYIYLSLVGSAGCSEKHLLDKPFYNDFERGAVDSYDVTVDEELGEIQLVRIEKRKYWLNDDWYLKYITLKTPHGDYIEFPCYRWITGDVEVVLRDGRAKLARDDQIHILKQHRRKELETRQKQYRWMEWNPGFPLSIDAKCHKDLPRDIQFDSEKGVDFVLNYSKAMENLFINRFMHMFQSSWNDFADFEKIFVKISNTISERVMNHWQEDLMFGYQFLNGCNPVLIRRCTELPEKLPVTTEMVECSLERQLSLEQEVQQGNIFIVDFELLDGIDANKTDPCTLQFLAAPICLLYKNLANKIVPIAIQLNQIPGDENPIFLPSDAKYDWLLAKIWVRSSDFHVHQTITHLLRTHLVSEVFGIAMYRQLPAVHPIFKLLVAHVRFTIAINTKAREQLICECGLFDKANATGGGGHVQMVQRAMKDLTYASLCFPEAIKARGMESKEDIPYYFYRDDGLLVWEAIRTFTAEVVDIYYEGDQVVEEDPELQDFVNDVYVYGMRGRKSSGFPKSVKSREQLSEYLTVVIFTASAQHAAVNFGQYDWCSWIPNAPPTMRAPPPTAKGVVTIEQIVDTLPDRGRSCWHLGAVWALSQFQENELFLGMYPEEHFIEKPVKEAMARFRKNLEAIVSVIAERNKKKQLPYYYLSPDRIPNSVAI
# Outline: as §2, with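 “blue. Cells at 3.5×10^6 cells/mL equilibrated 10 min at 37 °C.” for “blue.”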
# [5] = substrate: O=c1c(O)c(-c2ccc(O)c(O)c2)oc2cc(O)cc(O)c12; assay: (§3) Activity at soybean LOX-1 using linoleic acid as substrate at 25 uM preincubated for 5 mins followed by substrate addition by Michaelis-Menten plot analysis; settings: Glycine max; outline: as §1
# [6] = substrate: O=c1cc(-c2ccc(O)c(O)c2)oc2cccc(O)c12; assay: as §3; settings: Glycine max; outline: as §1
# [7] = substrate: O=c1cc(-c2ccc(O)c(O)c2)oc2cc(O)ccc12; assay: as §3; settings: Glycine max; outline: as §1
# [8] = substrate: O=c1cc(-c2ccccc2)oc2cc(O)cc(O)c12; assay: as §3; settings: Glycine max; outline: as §1
# [9] = substrate: O=c1cc(-c2ccc(O)cc2)oc2cc(O)cc(O)c12; assay: as §3; settings: Glycine max; outline: as §1
# [10] = substrate: O=c1cc(-c2ccc(O)c(O)c2)oc2ccccc12; assay: as §3; settings: Glycine max; outline: as §1
# [11] = substrate: O=c1cc(-c2ccc(O)c(O)c2)oc2cc(O)cc(O)c12; assay: (§4) Activity at soybean LOX-1 using linoleic acid as substrate at 10 uM preincubated for 5 mins followed by substrate addition by Michaelis-Menten plot analysis; settings: Glycine max; outline: as §1
# [12] = substrate: O=c1cc(-c2ccc(O)c(O)c2)oc2cc(O)ccc12; assay: as §4; settings: Glycine max; outline: as §1
# [13] = substrate: O=c1cc(-c2ccccc2)oc2cc(O)cc(O)c12; assay: as §4; settings: Glycine max; outline: as §1
# [14] = substrate: O=c1cc(-c2ccc(O)cc2)oc2cccc(O)c12; assay: as §4; settings: Glycine max; outline: as §1
# [15] = substrate: O=c1cc(-c2ccc(O)c(O)c2)oc2ccccc12; assay: as §4; settings: Glycine max; outline: as §1
# [16] = substrate: O=c1cc(-c2ccc(O)c(O)c2)oc2cc(O)cc(O)c12; assay: (§5) Activity at soybean LOX-1 using linoleic acid as substrate at 50 uM preincubated for 5 mins followed by substrate addition by Michaelis-Menten plot analysis; settings: Glycine max; outline: as §1
# [17] = substrate: O=c1cc(-c2ccc(O)c(O)c2)oc2cccc(O)c12; assay: as §5; settings: Glycine max; outline: as §1
# [18] = substrate: O=c1cc(-c2cccc(O)c2)oc2cc(O)cc(O)c12; assay: as §5; settings: Glycine max; outline: as §1
# [19] = substrate: O=c1cc(-c2ccc(O)cc2)oc2cccc(O)c12; assay: as §5; settings: Glycine max; outline: as §1
# [20] = substrate: O=c1c(O)c(-c2ccc(O)c(O)c2)oc2cc(O)cc(O)c12; assay: (§6) Activity at soybean LOX-1 using linoleic acid as substrate at 100 uM preincubated for 5 mins followed by substrate addition by Michaelis-Menten plot analysis; settings: Glycine max; outline: as §1
# [21] = substrate: O=c1cc(-c2cccc(O)c2)oc2cc(O)cc(O)c12; assay: as §6; settings: Glycine max; outline: as §1
# [22] = substrate: O=c1cc(-c2ccc(O)cc2)oc2cc(O)cc(O)c12; assay: as §6; settings: Glycine max; outline: as §1
molecule,measurement,setting,value
O=c1cc(-c2ccc(O)c(O)c2)oc2ccccc12,Activity,[1],Active
same,Ki,[2],84.5 µM
same,IC50,[3],1.7 µM
O=c1cc(-c2ccc(O)cc2)oc2cccc(O)c12,Activity,[1],Active
same,Ki,[2],103 µM
same,inhibition,[4],29.8%
"Seed linoleate 13S-lipoxygenase-1 (Glycine max), P08170 (protein) MFSAGHKIKGTVVLMPKNELEVNPDGSAVDNLNAFLGRSVSLQLISATKADAHGKGKVGKDTFLEGINTSLPTLGAGESAFNIHFEWDGSMGIPGAFYIKNYMQVEFFLKSLTLEAISNQGTIRFVCNSWVYNTKLYKSVRIFFANHTYVPSETPAPLVSYREEELKSLRGNGTGERKEYDRIYDYDVYNDLGNPDKSEKLARPVLGGSSTFPYPRRGRTGRGPTVTDPNTEKQGEVFYVPRDENLGHLKSKDALEIGTKSLSQIVQPAFESAFDLKSTPIEFHSFQDVHDLYEGGIKLPRDVISTIIPLPVIKELYRTDGQHILKFPQPHVVQVSQSAWMTDEEFAREMIAGVNPCVIRGLEEFPPKSNLDPAIYGDQSSKITADSLDLDGYTMDEALGSRRLFMLDYHDIFMPYVRQINQLNSAKTYATRTILFLREDGTLKPVAIELSLPHSAGDLSAAVSQVVLPAKEGVESTIWLLAKAYVIVNDSCYHQLMSHWLNTHAAMEPFVIATHRHLSVLHPIYKLLTPHYRNNMNINALARQSLINANGIIETTFLPSKYSVEMSSAVYKNWVFTDQALPADLIKRGVAIKDPSTPHGVRLLIEDYPYAADGLEIWAAIKTWVQEYVPLYYARDDDVKNDSELQHWWKEAVEKGHGDLKDKPWWPKLQTLEDLVEVCLIIIWIASALHAAVNFGQYPYGGLIMNRPTASRRLLPEKGTPEYEEMINNHEKAYLRTITSKLPTLISLSVIEILSTHASDEVYLGQRDNPHWTSDSKALQAFQKFGNKLKEIEEKLVRRNNDPSLQGNRLGPVQLPYTLLYPSSEEGLTFRGIPNSISI",Km,[5],129 µM
same,Vmax,[5],0.008 µM
same,Km,[6],104 µM
same,Km,[7],190 µM
same,Km,[8],55 µM
same,Km,[9],191 µM
same,Km,[10],191 µM
same,Km,[11],190 µM
same,Vmax,[11],0.012 µM
same,Km,[12],97.4 µM
same,Km,[13],71 µM
same,Km,[14],105 µM
same,Km,[15],137 µM
same,Km,[16],148 µM
same,Vmax,[16],0.009 µM
same,Km,[17],46.4 µM
same,Km,[18],145 µM
same,Km,[19],61.3 µM
same,Km,[20],100 µM
same,Vmax,[20],0.006 µM
same,Km,[21],111 µM
same,Km,[22],191 µM
